# Laboratory results from ChEMBL document CHEMBL4689842, “EUbOPEN Chemogenomics Library wave 1” (2021).
# Several values for one entry are separate records, joined by “and”; a condition that tells them apart may be missing. Identical values can stand only once.
# How the values were obtained:
# Format in all cases: toxicity, cell-based
# HEK-293T [1] = assay: Multiplex assay against HEK293T; conditions: human, 10 µM, compound concentration 10 uM;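 as to Population Tubulin-Different-Phenotype (%): share of the cells with healthy nuclei that show this phenotype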
# Outline: (§1)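 Compound was added to live cells that had been stained at seeding with Hoechst33342, BioTracker Green Microtubule Cytoskeleton Dye, MitoTracker Red and Annexin V Alexa Fluor 680, and imaging followed on a CQ1 microscope at 37°C and 5% CO2. CellPathfinder machine-learning gating divided cells into Hoechst high-intensity objects or normal cells, normal cells into healthy, pyknosed or fragmented nuclei, and pyknosed cells into mitotic or apoptotic. Tubulin, mitochondrial-mass and membrane-permeability phenotypes are per cents of healthy-nucleus cells.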
# HEK-293T [2] = assay: Incucyte cell viability with HEK293T; conditions: human, 10 µM, compound concentration 10 uM; also: filed as whole numbers so only -1 and 0 and 1 occur
# Fibroblast [3] = assay: Multiplex assay against human fibroblast; conditions: 10 µM, compound concentration 10 uM; outline: as §1
# Fibroblast [4] = assay: Incucyte cell viability with human fibroblast; conditions: 10 µM, compound concentration 10 uM; also: filed as whole numbers so only -1 and 0 and 1 occur
# U2OS [5] = assay: Multiplex assay against U2OS; conditions: human, 10 µM, compound concentration 10 uM; outline: as §1
# U2OS [6] = assay: Incucyte cell viability with U2OS; conditions: human, 10 µM, compound concentration 10 uM; also: filed as whole numbers so only -1 and 0 and 1 occur
# [7] = 0 h, replicate number 2, timepoint 0 hours
# [8] = 24 h, replicate number 2, timepoint 24 hours
# [9] = 6 h, replicate number 1, timepoint 6 hours
# [10] = 12 h, replicate number 1, timepoint 12 hours
# [11] = 12 h, replicate number 2, timepoint 12 hours
# [12] = 18 h, replicate number 1, timepoint 18 hours
# [13] = 18 h, replicate number 2, timepoint 18 hours
# [14] = 24 h, replicate number 1, timepoint 24 hours
smiles,measurement,setting,value
Cc1c(Oc2ccc(F)cc2)c(OC(C)C)nn1-c1ccc(C2CC2)cn1 [IPP/CNRS-A019],Population Apoptotic (%),"HEK-293T [1]; 12 h, replicate 1",12% and 19%
same,Population Fragmented Nuclei (%),"HEK-293T [1]; 12 h, replicate 1",13% and 11%
same,Population Healthy Nuclei (%),"HEK-293T [1]; 12 h, replicate 1",69% and 68%
same,Population Hoechst High Intensity Objects (%),"HEK-293T [1]; 12 h, replicate 1",8% and 10%
same,Population Membrane Permeable-Phenotype (%),"HEK-293T [1]; 12 h, replicate 1",5% and 3%
same,Population Mitochondria Different-Phenotype (%),"HEK-293T [1]; 12 h, replicate 1",7% and 5%
same,Population Mitotic Cells (%),"HEK-293T [1]; 12 h, replicate 1",87% and 80%
same,Population Normal (%),"HEK-293T [1]; 12 h, replicate 1",91% and 89%
same,Population Pyknosed Nuclei (%),"HEK-293T [1]; 12 h, replicate 1",17% and 19%
same,Population Tubulin-Different-Phenotype (%),"HEK-293T [1]; 12 h, replicate 1",7% and 3%
same,Total Cell Count,"HEK-293T [1]; 12 h, replicate 1",607 and 515
same,Population Apoptotic (%),"HEK-293T [1]; 12 h, replicate 2",15% and 18%
same,Population Fragmented Nuclei (%),"HEK-293T [1]; 12 h, replicate 2",7% and 9%
same,Population Healthy Nuclei (%),"HEK-293T [1]; 12 h, replicate 2",89% and 86%
same,Population Hoechst High Intensity Objects (%),"HEK-293T [1]; 12 h, replicate 2",2% and 1%
same,Population Membrane Permeable-Phenotype (%),"HEK-293T [1]; 12 h, replicate 2",4% and 1%
same,Population Mitochondria Different-Phenotype (%),"HEK-293T [1]; 12 h, replicate 2",17%
same,Population Mitotic Cells (%),"HEK-293T [1]; 12 h, replicate 2",84% and 81%
same,Population Normal (%),"HEK-293T [1]; 12 h, replicate 2",97% and 98%
same,Population Pyknosed Nuclei (%),"HEK-293T [1]; 12 h, replicate 2",2% and 3%
same,Total Cell Count,"HEK-293T [1]; 12 h, replicate 2",1658 and 1670
same,Population Apoptotic (%),"HEK-293T [1]; 24 h, replicate 1",28% and 16%
same,Population Fragmented Nuclei (%),"HEK-293T [1]; 24 h, replicate 1",12% and 14%
same,Population Healthy Nuclei (%),"HEK-293T [1]; 24 h, replicate 1",77%
same,Population Hoechst High Intensity Objects (%),"HEK-293T [1]; 24 h, replicate 1",6%
same,Population Membrane Permeable-Phenotype (%),"HEK-293T [1]; 24 h, replicate 1",10%
same,Population Mitochondria Different-Phenotype (%),"HEK-293T [1]; 24 h, replicate 1",4% and 8%
same,Population Mitotic Cells (%),"HEK-293T [1]; 24 h, replicate 1",71% and 83%
same,Population Normal (%),"HEK-293T [1]; 24 h, replicate 1",93%
same,Population Pyknosed Nuclei (%),"HEK-293T [1]; 24 h, replicate 1",10% and 7%
same,Population Tubulin-Different-Phenotype (%),"HEK-293T [1]; 24 h, replicate 1",6% and 9%
same,Total Cell Count,"HEK-293T [1]; 24 h, replicate 1",595 and 667
same,Population Apoptotic (%),"HEK-293T [1]; 24 h, replicate 2",9% and 6%
same,Population Fragmented Nuclei (%),"HEK-293T [1]; 24 h, replicate 2",19% and 8%
same,Population Healthy Nuclei (%),"HEK-293T [1]; 24 h, replicate 2",78% and 89%
same,Population Hoechst High Intensity Objects (%),"HEK-293T [1]; 24 h, replicate 2",2%
same,Population Membrane Permeable-Phenotype (%),"HEK-293T [1]; 24 h, replicate 2",2%
same,Population Mitotic Cells (%),"HEK-293T [1]; 24 h, replicate 2",90% and 93%
same,Population Normal (%),"HEK-293T [1]; 24 h, replicate 2",97%
same,Population Pyknosed Nuclei (%),"HEK-293T [1]; 24 h, replicate 2",2% and 1%
same,Population Tubulin-Different-Phenotype (%),"HEK-293T [1]; 24 h, replicate 2",20%
same,Total Cell Count,"HEK-293T [1]; 24 h, replicate 2",2108 and 1925
same,Growth Rate,"HEK-293T [2]; 0 h, replicate number 1, timepoint 0 hours",0
same,Growth Rate,HEK-293T [2]; [7],1
same,Growth Rate,HEK-293T [2]; [8],1
same,Population Apoptotic (%),"Fibroblast [3]; 12 h, replicate 1",78% and 77%
same,Population Fragmented Nuclei (%),"Fibroblast [3]; 12 h, replicate 1",26% and 22%
same,Population Healthy Nuclei (%),"Fibroblast [3]; 12 h, replicate 1",58% and 60%
same,Population Hoechst High Intensity Objects (%),"Fibroblast [3]; 12 h, replicate 1",12% and 13%
same,Population Membrane Permeable-Phenotype (%),"Fibroblast [3]; 12 h, replicate 1",5%
same,Population Mitochondria Different-Phenotype (%),"Fibroblast [3]; 12 h, replicate 1",3% and 6%
same,Population Mitotic Cells (%),"Fibroblast [3]; 12 h, replicate 1",21% and 22%
same,Population Normal (%),"Fibroblast [3]; 12 h, replicate 1",87% and 86%
same,Population Pyknosed Nuclei (%),"Fibroblast [3]; 12 h, replicate 1",15% and 18%
same,Population Tubulin-Different-Phenotype (%),"Fibroblast [3]; 12 h, replicate 1",9% and 4%
same,Total Cell Count,"Fibroblast [3]; 12 h, replicate 1",308 and 230
same,Population Fragmented Nuclei (%),"Fibroblast [3]; 12 h, replicate 2",33% and 67%
same,Population Healthy Nuclei (%),"Fibroblast [3]; 12 h, replicate 2",49% and 28%
same,Population Hoechst High Intensity Objects (%),"Fibroblast [3]; 12 h, replicate 2",38% and 40%
same,Population Mitochondria Different-Phenotype (%),"Fibroblast [3]; 12 h, replicate 2",19% and 42%
same,Population Normal (%),"Fibroblast [3]; 12 h, replicate 2",61% and 59%
same,Total Cell Count,"Fibroblast [3]; 12 h, replicate 2",103 and 83
same,Population Apoptotic (%),"Fibroblast [3]; 24 h, replicate 1",69% and 48%
same,Population Fragmented Nuclei (%),"Fibroblast [3]; 24 h, replicate 1",22% and 21%
same,Population Healthy Nuclei (%),"Fibroblast [3]; 24 h, replicate 1",62% and 63%
same,Population Hoechst High Intensity Objects (%),"Fibroblast [3]; 24 h, replicate 1",16% and 19%
same,Population Membrane Permeable-Phenotype (%),"Fibroblast [3]; 24 h, replicate 1",5% and 4%
same,Population Mitochondria Different-Phenotype (%),"Fibroblast [3]; 24 h, replicate 1",7%
same,Population Mitotic Cells (%),"Fibroblast [3]; 24 h, replicate 1",30% and 51%
same,Population Normal (%),"Fibroblast [3]; 24 h, replicate 1",83% and 80%
same,Population Pyknosed Nuclei (%),"Fibroblast [3]; 24 h, replicate 1",14% and 15%
same,Population Tubulin-Different-Phenotype (%),"Fibroblast [3]; 24 h, replicate 1",9% and 4%
same,Total Cell Count,"Fibroblast [3]; 24 h, replicate 1",321 and 238
same,Population Fragmented Nuclei (%),"Fibroblast [3]; 24 h, replicate 2",44% and 63%
same,Population Healthy Nuclei (%),"Fibroblast [3]; 24 h, replicate 2",46% and 34%
same,Population Hoechst High Intensity Objects (%),"Fibroblast [3]; 24 h, replicate 2",38%
same,Population Membrane Permeable-Phenotype (%),"Fibroblast [3]; 24 h, replicate 2",10% and 0%
same,Population Normal (%),"Fibroblast [3]; 24 h, replicate 2",61%
same,Total Cell Count,"Fibroblast [3]; 24 h, replicate 2",103 and 84
same,Growth Rate,Fibroblast [4]; [7],0
same,Growth Rate,Fibroblast [4]; [9],0
same,Growth Rate,Fibroblast [4]; [10],0
same,Growth Rate,Fibroblast [4]; [11],1
same,Growth Rate,Fibroblast [4]; [12],0
same,Growth Rate,Fibroblast [4]; [13],1
same,Growth Rate,Fibroblast [4]; [14],0
same,Growth Rate,Fibroblast [4]; [8],1
same,Population Apoptotic (%),"U2OS [5]; 12 h, replicate 1",23% and 20%
same,Population Fragmented Nuclei (%),"U2OS [5]; 12 h, replicate 1",3%
same,Population Healthy Nuclei (%),"U2OS [5]; 12 h, replicate 1",88%
same,Population Hoechst High Intensity Objects (%),"U2OS [5]; 12 h, replicate 1",2% and 3%
same,Population Membrane Permeable-Phenotype (%),"U2OS [5]; 12 h, replicate 1",12% and 11%
same,Population Mitochondria Different-Phenotype (%),"U2OS [5]; 12 h, replicate 1",11% and 23%
same,Population Mitotic Cells (%),"U2OS [5]; 12 h, replicate 1",76% and 80%
same,Population Normal (%),"U2OS [5]; 12 h, replicate 1",97% and 96%
same,Population Pyknosed Nuclei (%),"U2OS [5]; 12 h, replicate 1",7% and 6%
same,Population Tubulin-Different-Phenotype (%),"U2OS [5]; 12 h, replicate 1",14% and 25%
same,Total Cell Count,"U2OS [5]; 12 h, replicate 1",250 and 141
same,Population Apoptotic (%),"U2OS [5]; 12 h, replicate 2",50% and 33%
same,Population Fragmented Nuclei (%),"U2OS [5]; 12 h, replicate 2",5% and 8%
same,Population Healthy Nuclei (%),"U2OS [5]; 12 h, replicate 2",90% and 87%
same,Population Hoechst High Intensity Objects (%),"U2OS [5]; 12 h, replicate 2",11% and 13%
same,Population Membrane Permeable-Phenotype (%),"U2OS [5]; 12 h, replicate 2",15% and 7%
same,Population Mitochondria Different-Phenotype (%),"U2OS [5]; 12 h, replicate 2",21% and 25%
same,Population Mitotic Cells (%),"U2OS [5]; 12 h, replicate 2",50% and 66%
same,Population Normal (%),"U2OS [5]; 12 h, replicate 2",88% and 86%
same,Population Pyknosed Nuclei (%),"U2OS [5]; 12 h, replicate 2",4%
same,Population Tubulin-Different-Phenotype (%),"U2OS [5]; 12 h, replicate 2",19% and 24%
same,Total Cell Count,"U2OS [5]; 12 h, replicate 2",152 and 113
same,Population Apoptotic (%),"U2OS [5]; 24 h, replicate 1",42% and 34%
same,Population Fragmented Nuclei (%),"U2OS [5]; 24 h, replicate 1",2% and 3%
same,Population Healthy Nuclei (%),"U2OS [5]; 24 h, replicate 1",93% and 90%
same,Population Hoechst High Intensity Objects (%),"U2OS [5]; 24 h, replicate 1",2% and 1%
same,Population Membrane Permeable-Phenotype (%),"U2OS [5]; 24 h, replicate 1",8% and 7%
same,Population Mitochondria Different-Phenotype (%),"U2OS [5]; 24 h, replicate 1",9%
same,Population Mitotic Cells (%),"U2OS [5]; 24 h, replicate 1",57% and 65%
same,Population Normal (%),"U2OS [5]; 24 h, replicate 1",97% and 98%
same,Population Pyknosed Nuclei (%),"U2OS [5]; 24 h, replicate 1",5%
same,Population Tubulin-Different-Phenotype (%),"U2OS [5]; 24 h, replicate 1",25% and 18%
same,Total Cell Count,"U2OS [5]; 24 h, replicate 1",149 and 352
same,Population Fragmented Nuclei (%),"U2OS [5]; 24 h, replicate 2",8% and 7%
same,Population Healthy Nuclei (%),"U2OS [5]; 24 h, replicate 2",87% and 85%
same,Population Hoechst High Intensity Objects (%),"U2OS [5]; 24 h, replicate 2",4% and 5%
same,Population Membrane Permeable-Phenotype (%),"U2OS [5]; 24 h, replicate 2",15% and 9%
same,Population Mitochondria Different-Phenotype (%),"U2OS [5]; 24 h, replicate 2",24% and 37%
same,Population Normal (%),"U2OS [5]; 24 h, replicate 2",95% and 94%
same,Population Pyknosed Nuclei (%),"U2OS [5]; 24 h, replicate 2",4% and 6%
same,Population Tubulin-Different-Phenotype (%),"U2OS [5]; 24 h, replicate 2",16% and 24%
same,Total Cell Count,"U2OS [5]; 24 h, replicate 2",184 and 121
same,Growth Rate,U2OS [6]; [7],0
same,Growth Rate,U2OS [6]; [9],1
same,Growth Rate,"U2OS [6]; 6 h, replicate number 2, timepoint 6 hours",0
same,Growth Rate,U2OS [6]; [10],1
same,Growth Rate,U2OS [6]; [11],0
same,Growth Rate,U2OS [6]; [12],1
same,Growth Rate,U2OS [6]; [13],0
same,Growth Rate,U2OS [6]; [14],1
same,Growth Rate,U2OS [6]; [8],0
